According to ChEMBL document CHEMBL2384959, “Sesquiterpenes and alkaloids from the roots of Alangium chinense” (J Nat Prod, 2013):
Active and inactive are the calls of the source. The calls are words filed in the database; no cut-off is given here.

Legend:
Coxsackievirus = assay: Antiviral activity against Coxsackievirus B3 infected in african green monkey Vero cells assessed as inhibition of virus-induced cytopathic effect; format: functional, organism-based
In short: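 Confluent Vero monolayers infected with 100 TCID50 Cox B3; 1 h adsorption at 37 °C, PBS wash, then maintenance medium (MEM + 2% FBS) ± graded compound concentrations at 37 °C. CPE scored once virus control reached 4+; IC50 by Reed and Muench. Ribavirin positive control.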

BGC-823 = assay: Cytotoxicity against human BGC823 cells by MTT assay; format: functional, cell-based
A549 = assay: Cytotoxicity against human A549 cells by MTT assay; format: functional, cell-based
A2780 = assay: Cytotoxicity against human A2780 cells by MTT assay; format: functional, cell-based
Bel-7402 = assay: Cytotoxicity against human Bel7402 cells by MTT assay; format: functional, cell-based
HCT-8 = assay: Cytotoxicity against human HCT8 cells by MTT assay; format: functional, cell-based
Liver microsomes = assay: Antioxidant activity in rat liver microsome assessed as inhibition of Fe2+-cysteine-induced lipid peroxidation after 15 mins; format: functional
In short: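 Rat liver microsomes (1.0 mg microsomal protein in 1 mL 0.1 M PBS, pH 7.4) incubated with […] cysteine plus test sample, 37 °C, 15 min; peroxidation started with 0.05 mM FeSO4. […] Vitamin E positive control.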

BV-2 = assay: Inhibition of LPS-induced nitric oxide production in […] BV2 cells after 24 hrs by spectrophotometry; format: functional, cell-based; details: Mus musculus, BV-2, 24 h
In short: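 BV2 microglial cells pre-cultured 24 h, then exposed to a range of concentrations and stimulated with E. coli 055:B5 LPS (300 ng/mL) for 24 h. Nitrite in the supernatant was measured with Griess reagent (1% sulfanilamide in 5% H3PO4 plus 0.1% N-(1-naphthyl)ethylenediamine, 1:1) for 20 min at room temperature, read at 550 nm against a sodium nitrite standard curve. Untreated cells served as negative control and curcumin as positive control.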

Row | Molecule | IC50 (Coxsackievirus) [µM] | Activity (BGC-823) | Activity (A549) | Activity (A2780) | Activity (Bel-7402) | Activity (HCT-8) | IC50 (Liver microsomes) | IC50 (Liver microsomes; read-out: IC50) [µM] | IC50 (BV-2) [µM]
1 | CC1=Cc2c(C(C)C)ccc(C)c2C(=O)C1=O | > 20 | inactive | inactive | inactive | inactive | inactive | Not Active |  | 
2 | Cc1cc2c(C(C)C)ccc(C)c2cc1O | 5.3 | inactive | inactive | inactive | inactive | inactive |  | 4.3 | 
3 | COC(=O)c1c(O)cc(C(C)C)c2cc(C)c(O)cc12 | 11.3 | inactive | inactive | inactive | inactive | inactive |  | 4.9 | 
4 | CC1=C2OC[C@@H](C)c3c(O)cc(C)c(c32)C(=O)C1=O | 3.1 | inactive | inactive | inactive | inactive | inactive |  | 17.8 | 
5 | Oc1ccccc1CN1CCCCC1c1cccnc1 (racemic) | > 20 | inactive | inactive | inactive | inactive | inactive |  |  | 
6 | COc1c(OC)c2nccc3c4ccccc4n(c1=O)c23 [4,5-DIMETHOXYCANTHIN-6-ONE] | 7.4 | inactive | inactive | inactive | inactive | inactive | Not Active |  | 
7 | Cc1cc2c(c(O)c1O)[C@@H](C)CC[C@@H]2C(C)C [(1S,4R)-7,8-DIHYDROXYCALAMENENE] | 7.4 | inactive | inactive | inactive | inactive | inactive | Not Active |  | 
8 | Cc1cc2c(cc1O)[C@@](C)(O)C(=O)C=C2C(C)C [LACINILENE C] | 15.4 | inactive | inactive | inactive | inactive | inactive |  | 39.8 | 
9 | VITAMIN E |  |  |  |  |  |  |  | 54.2 | 
10 | Oc1ccccc1CN1CCCC[C@H]1c1cccnc1 [(2S)-N-HYDROXYBENZYLANABASINE] |  | inactive | inactive | inactive | inactive | inactive |  |  | 6.7
11 | Cc1cc2c(C(C)C)cc(O)c(C)c2cc1O | 10.1 | inactive | inactive | inactive | inactive | inactive |  | 3.8 | 
12 | Oc1ccccc1CN1CCCC[C@@]1(O)c1cccnc1 |  | inactive | inactive | inactive | inactive | inactive |  |  | 
13 | CC1=C(O)C(=O)c2c(C)ccc3c(C)cnc1c23 | > 20 | inactive | inactive | inactive | inactive | inactive |  | 3.9 | 
14 | Oc1ccccc1CN1CCCC[C@]1(O)c1cccnc1 |  | inactive | inactive | inactive | inactive | inactive |  |  | 
15 | NC(=O)c1ncn([C@@H]2O[C@H](CO)[C@@H](O)[C@H]2O)n1 [RIBAVIRIN] | 222 |  |  |  |  |  |  |  | 
16 | C[C@@H]1CC[C@@H]2C(C)(C)O[C@@H]3[C@H](C)C(=O)C=C1[C@@]32O |  | inactive | inactive | inactive | inactive | inactive |  |  | 
17 | Oc1ccccc1CN1CCCCC1(O)c1cccnc1 (racemic) | > 20 | inactive | inactive | inactive | inactive | inactive |  |  | 
18 | CC1=C2OCC(C)c3ccc(C)c(c32)C(=O)C1=O (stereo unspecified) [MANSONONE E] | 4.7 | inactive | inactive | inactive | inactive | inactive |  | 45.7 | 
19 | CO[C@]1(C)C(=O)C=C(C(C)C)c2cc(C)c(O)cc21 | > 20 | inactive | inactive | inactive | inactive | inactive |  | 23.8 | 
20 | Oc1ccccc1CN1CCCC[C@@H]1c1cccnc1 [(2R)-N-HYDROXYBENZYLANABASINE] |  | inactive | inactive | inactive | inactive | inactive |  |  | > 20
21 | Cc1cc2c(C(C)C)cc(O)c(C=O)c2cc1O | 1.4 | inactive | inactive | inactive | inactive | inactive |  | 14.7 | 
22 | COc1cc(/C=C/C(=O)CC(=O)/C=C/c2ccc(O)c(OC)c2)ccc1O [CURCUMIN] |  |  |  |  |  |  |  |  | 3.1
